Test [1] is described as follows: inhibitors of TNFa-induced NFkB p65 translocation, primary screen, imaging, HUVEC, MLSMR starter and 10KST1 sets (AID 438;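 active means inhibition above 20% together with a positive visual image hit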;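 further: compound added about 3h40 before a 20 min TNFalpha stimulation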;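 on inhibition: signal is the nuclear over cytoplasmic p65 intensity ratio per well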). The note with it: HUVEC TNFa-induced p65 nuclear translocation; cell count: measured here: nuclei count (cytotoxicity indicator), at 2.08 µM; inhibition: at 2 µM, stronger effect = higher value, 0% TNFa-plus-vehicle, 100% no-TNFa wells.
Test [2] is described as follows: inhibitors of mutant huntingtin aggregation, primary screen, imaging, exon1htt(103Q)mCFP cells, high-content imaging (AID 483;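 active means visual image review flags a hit and inhibition of aggregation exceeds 20%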;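 further: compound exposure lasted 3 days before fixation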;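 on nuclei count: percent of the per-plate median nuclei count of sample wells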). The following applies: exon1htt(103Q)mCFP cell line, aggregate imaging, at 2 µM; inhibition of aggregation: stronger effect = higher value; nuclei count: measured here: cell count, toxicity.
Test [3] can be described thus: inhibitors of E-selectin induction by TNFa, primary screen, imaging, HUVEC, immunofluorescence, MLSMR starter and 10KST1 sets (AID 487;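 active means visually confirmed hit in the image check and inhibition above 20%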;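 on inhibition: signal is fraction of cell area covered by stained E-selectin grains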;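 on nuclei count: 100% = median nuclei count of all wells on the same plate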). The note with it: HUVEC TNFalpha-induced E-selectin immunofluorescence imaging, at 2 µM; inhibition: stronger effect = higher value; nuclei count: measured here: cell number, toxicity.
The target in test [4] is Voltage-gated potassium channel subunit beta-2 (Rattus norvegicus) (UniProt P62483). Description: KvBeta enzyme negative modulators, primary screen, biochemical, NADPH fluorescence (AID 622;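 active means fluorescence slope higher than the sample average by over 3 SD, cut at about -0.22 in these data, passing the limit was not always enough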;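 further: slope of raw intensity against log time taken from 70 to 1610 s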). The following applies: recombinant KvBeta, 4-cyanobenzaldehyde reduction, at 10 µM, stronger effect = higher value.
Test [5] has the same target. As to the kind of experiment: KvBeta positive modulators, primary screen, biochemical, NADPH fluorescence (AID 623;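 active means NADPH fluorescence slope more negative than the mean of all samples by about 3 SD, 99.7% confidence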;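 further: fluorescence intensity change per second fitted from 20 to 320 s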). The note with it: Recombinant KvBeta, NADPH fluorescence decrease slope, 10 min; at 10 µM; stronger effect = lower value.
Test [6] has as its target Muscarinic acetylcholine receptor M4 (Homo sapiens) (UniProt P08173). As to the kind of experiment: compounds altering M4/GIRK thallium flux, either direction, primary screen, M4 allosteric agonist project, cell-based, HEK293 M4/GIRK, BTC-AM (AID 625;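 active means fluorescence slope after compound addition differing from the mean of all tested samples at 99.7% confidence, mostly higher but some lower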;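 further: thallium influx through GIRK channels coupled to M4 in HEK293 cells with BTC-AM dye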). The note with it: at 10 µM, actives lie on both sides. A digest of the protocol:
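Material – HEK293 cells with M4 receptor and GIRK channels · Buffer or medium – pH 7.3 thallium assay buffer · Doses – one dose, 10 µM final · Timing – cells overnight at 37 °C, BTC-AM loading 1 h, reads 2 min total · Measured by – kinetic fluorescence with BTC-AM dye · Controls – carbachol and DMSO controls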

Test [7] can be described thus: inhibitors of Sendai virus-induced IRF3 signaling, primary screen, TLR/RLR signaling modifier project, cell-based, Sendai virus stimulus, luciferase, 10K MLSCN set (AID 602276;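 active means inhibition at or above 50% at 10 µM; inactive means inhibition below 50%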;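 further: firefly luciferase from ISG56 promoter only with Renilla not read in this screen; 0% = Sendai virus plus DMSO and 100% = medium plus DMSO without virus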). The following applies: HEK293 RL24 IRF3 luciferase reporter, at 10 µM, stronger effect = higher value. (In a reporter assay the amount or activity of a reporter protein is the signal.)
A short description of test [8]: inhibitors of poly I:C-induced TLR3 signaling, primary screen, cell-based, poly I:C stimulus, luciferase, 10K MLSCN set (AID 602277). The note with it: HEK293-TLR3 RL24 IRF3 luciferase reporter, at 10 µM, stronger effect = higher value.

For orientation: inhibition means the change of the read-out against control, counted positive when it falls.

The source made the active and inactive calls.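 How the source made its calls, unless noted: active means inhibition of the reporter signal at or above 50%; inactive means inhibition below 50%.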

Voltage-gated potassium channel subunit beta-2 (Rattus norvegicus), sequence (P62483 whole entry, looked up): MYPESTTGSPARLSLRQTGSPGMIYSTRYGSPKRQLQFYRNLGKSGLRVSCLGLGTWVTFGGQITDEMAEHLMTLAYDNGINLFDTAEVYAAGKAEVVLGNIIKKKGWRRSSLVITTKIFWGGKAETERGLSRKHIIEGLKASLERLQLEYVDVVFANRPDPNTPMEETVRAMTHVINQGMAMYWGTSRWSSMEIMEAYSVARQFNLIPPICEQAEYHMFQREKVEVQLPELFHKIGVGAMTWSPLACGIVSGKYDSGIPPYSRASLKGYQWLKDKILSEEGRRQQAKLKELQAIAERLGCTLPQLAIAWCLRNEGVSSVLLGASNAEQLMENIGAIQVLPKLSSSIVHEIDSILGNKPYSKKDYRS
Muscarinic acetylcholine receptor M4 (Homo sapiens), sequence (P08173 whole entry, looked up): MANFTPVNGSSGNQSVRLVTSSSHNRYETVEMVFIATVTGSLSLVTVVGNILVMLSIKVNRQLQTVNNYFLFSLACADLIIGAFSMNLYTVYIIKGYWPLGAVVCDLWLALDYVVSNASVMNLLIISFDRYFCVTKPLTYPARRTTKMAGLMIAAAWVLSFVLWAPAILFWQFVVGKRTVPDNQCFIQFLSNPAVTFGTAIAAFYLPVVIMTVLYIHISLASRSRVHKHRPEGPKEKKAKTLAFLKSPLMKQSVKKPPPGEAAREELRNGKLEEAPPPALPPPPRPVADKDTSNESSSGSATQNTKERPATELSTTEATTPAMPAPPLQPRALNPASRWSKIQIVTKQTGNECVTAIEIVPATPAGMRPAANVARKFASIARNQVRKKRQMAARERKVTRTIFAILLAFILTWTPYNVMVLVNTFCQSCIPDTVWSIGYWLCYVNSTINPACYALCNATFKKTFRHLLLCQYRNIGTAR

In the case of `Cc1ccc(NC(=O)COc2nc(C)cs2)cc1`, in test [1], the cell count was 400. Further, the inhibition in test [1] is 4.5% (inactive); in test [3], -48.8% (inactive); in test [7] it was 6.37% (inactive); in test [8], 9.54% (inactive). Moreover, the inhibition of aggregation in test [2] is -3.7% (inactive). The values for the nuclei count in test [2] and in test [3] were 100% and 108%, respectively. Further, the fluorescence slope in test [4] is -0.555 (inactive); in test [6] it was 0.00704 (inactive). Also, the NADPH fluorescence slope in test [5] is -5e-05 (inactive).

For `O=C(NCC(=O)N(CCc1ccccc1)C(C(=O)NC1CCCC1)c1cccnc1)c1ccco1` (stereo not given), the cell count in test [1] came out at 464. Further, the inhibition in test [1] is 6.5% (inactive); in test [3] it was -126% (inactive); in test [7] it was 7.14% (inactive); in test [8] it was 6.57% (inactive). Also, the inhibition of aggregation in test [2] is 2.2% (inactive). Moreover, the nuclei count in test [2] amounted to 108%; in test [3], 141%. The results for the fluorescence slope in test [4] and in test [6] were -0.493 (inactive) and 0.00509 (inactive), respectively. In addition, the NADPH fluorescence slope in test [5] is 1.4e-05 (inactive).

On to `CCOC(=O)c1cccc(NC(=O)CSc2nc3ccccc3c(=O)n2CC)c1`, for which the cell count in test [1] was 360. Further, the inhibition was 4.2% (inactive) in test [1], -1.3% (inactive) in test [3], 9.39% (inactive) in test [7] and 18.3% (inactive) in test [8]. Also, the inhibition of aggregation in test [2] was 7.7% (inactive). Besides, the nuclei count came to 98.9% in test [2] and 104% in test [3]. In addition, the fluorescence slope in test [4] is -0.465 (inactive); in test [6], 0.00728 (inactive). Also, the NADPH fluorescence slope in test [5] was 2.3e-05 (inactive).

For `O=C(CN1C(=O)CCSc2ccccc21)Nc1ccc(F)cc1`, the cell count in test [1] is 312. The inhibition in test [1] was 0.7% (inactive); in test [3] it was -8.3% (inactive); in test [7], -6.29% (inactive); in test [8], 2.08% (inactive). In test [2], the inhibition of aggregation is -6% (inactive). For the same molecule, the values for the nuclei count in test [2] and in test [3] were 100% and 110%, respectively. Further, the fluorescence slope was -0.473 (inactive) in test [4] and 0.00664 (inactive) in test [6]. For the same molecule, the NADPH fluorescence slope in test [5] is 4.1e-05 (inactive).

For `CCC(C)N=C1SCC(C)(/C=N/O)S1` (stereo not given), the cell count in test [1] is 367. Also, the inhibition in test [1] was -7.2% (inactive); in test [3] it was -31.5% (inactive); in test [7], 9.86% (inactive); in test [8], 2.1% (inactive). Moreover, the inhibition of aggregation in test [2] was 16.5% (inactive). The nuclei count worked out at 80.1% in test [2] and 122% in test [3]. Further, the fluorescence slope in test [4] was -0.55 (inactive); in test [6], 0.00292 (inactive). The NADPH fluorescence slope in test [5] was -6.5e-05 (inactive).

`Cc1csc2nc3ccccc3c(=O)n12`: the cell count in test [1] came to 270. For the same molecule, the inhibition in test [1] is 3.9% (inactive); in test [3], -48% (inactive); in test [7], 4.9% (inactive); in test [8], -6.37% (inactive). In test [2], the inhibition of aggregation is -14.2% (inactive). In addition, the nuclei count was 97.6% in test [2] and 119% in test [3]. Further, the fluorescence slope in test [4] was -0.579 (inactive); in test [6], 0.00358 (inactive). Further, in test [5], the NADPH fluorescence slope was -1.2e-05 (inactive).

Take `CN(CC(=O)N1CCN(c2ccccn2)CC1)S(=O)(=O)c1ccc2ccccc2c1`: in test [1], the cell count was 395. Also, the inhibition in test [1] was 0.9% (inactive); in test [3] it was -109% (inactive); in test [7] it was 4.05% (inactive); in test [8] it was 4.08% (inactive). Moreover, in test [2], the inhibition of aggregation was 1.9% (inactive). For the same molecule, the nuclei count is 115% in test [2] and 119% in test [3]. The fluorescence slope in test [4] was -0.478 (inactive); in test [6] it was 0.00469 (inactive). Also, the NADPH fluorescence slope in test [5] was -7e-05 (inactive).

Consider `O=S(=O)(NCCc1ccncc1)c1cc(Br)ccc1F`, for which, in test [1], the cell count amounted to 231. For the same molecule, the inhibition is 1.9% (inactive) in test [1], -46.9% (inactive) in test [3], 24.5% (inactive) in test [7] and 16.5% (inactive) in test [8]. The inhibition of aggregation in test [2] is -9.7% (inactive). Also, the nuclei count in test [2] was 106%; in test [3], 110%. Besides, the fluorescence slope in test [4] is -0.626 (inactive); in test [6], 0.00792 (inactive). The NADPH fluorescence slope in test [5] is -1.6e-05 (inactive).

Turning to `Cc1c(C(=O)O)sc2nc3n(c(=O)c12)CCC(C)CC3` (stereo not given), in test [1], the cell count turned out to be 621. The inhibition was -10.5% (inactive) in test [1], -29.1% (inactive) in test [3], 6.81% (inactive) in test [7] and 11.1% (inactive) in test [8]. Also, the inhibition of aggregation in test [2] was -7.7% (inactive). The figures for the nuclei count in test [2] and in test [3] were 113% and 110%, respectively. Further, the fluorescence slope in test [4] is -0.442 (inactive); in test [6], 0.00587 (inactive). The NADPH fluorescence slope in test [5] was 6.7e-05 (inactive).

Turning to `O=C(CSc1nc(-c2ccc(F)cc2)cs1)N1CCOCC1`, in test [1], the cell count turned out to be 311. Moreover, the inhibition is 9.3% (inactive) in test [1], -45.8% (inactive) in test [3], -23.2% (inactive) in test [7] and -106% (inactive) in test [8]. Besides, the inhibition of aggregation in test [2] is 20.5% (inactive). Also, the results for the nuclei count in test [2] and in test [3] were 95.1% and 93.6%, respectively. Further, the fluorescence slope was -0.462 (inactive) in test [4] and 0.00525 (inactive) in test [6]. Besides, the NADPH fluorescence slope in test [5] is 2.4e-05 (inactive).

Consider `O=C(Nc1ccccc1)N(CCN1CCOCC1)Cc1ccccc1F`, for which, in test [1], the cell count worked out at 665. Further, the inhibition in test [1] is -4.1% (inactive); in test [3] it was -68% (inactive); in test [7], -14.2% (inactive); in test [8], -15.8% (inactive). In addition, in test [2], the inhibition of aggregation is -16.2% (inactive). Moreover, the nuclei count in test [2] was 101%; in test [3] it was 96.7%. Further, the fluorescence slope is -0.61 (inactive) in test [4] and 0.00376 (inactive) in test [6]. The NADPH fluorescence slope in test [5] is 1.5e-05 (inactive).

On to `c1ccc(-n2nnnc2OCCOc2nnnn2-c2ccccc2)cc1`, for which the cell count in test [1] came to 172. Further, the inhibition is -10.5% (inactive) in test [1], -5.3% (inactive) in test [3], 14.3% (inactive) in test [7] and 23.8% (inactive) in test [8]. Further, the inhibition of aggregation in test [2] is 11.5% (inactive). Also, the nuclei count amounted to 102% in test [2] and 83.1% in test [3]. Further, the fluorescence slope in test [4] was -0.562 (inactive); in test [6], 0.00376 (inactive). The NADPH fluorescence slope in test [5] was -6.2e-05 (inactive).

With `CC(=O)Nc1ccc(Cl)cc1C(=O)O`, in test [1], the cell count worked out at 236. For the same molecule, the inhibition in test [1] was 1.3% (inactive); in test [3] it was 35.3% (inactive); in test [7] it was 20.8% (inactive); in test [8], 16.7% (inactive). Moreover, the inhibition of aggregation in test [2] is -13.3% (inactive). The nuclei count was 74.7% in test [2] and 74.6% in test [3]. For the same molecule, the fluorescence slope in test [4] was -0.519 (inactive); in test [6] it was 0.00503 (inactive). In test [5], the NADPH fluorescence slope was 8e-06 (inactive).

In the case of `Cc1ccc(C)n1NC(=O)c1ccco1`, in test [1], the cell count turned out to be 692. Also, the inhibition in test [1] was -4.7% (inactive); in test [3], -19.2% (inactive); in test [7] it was 9.01% (inactive); in test [8], 14.3% (inactive). Also, the inhibition of aggregation in test [2] is 0% (inactive). Also, the nuclei count in test [2] is 94.1%; in test [3] it was 109%. Also, the fluorescence slope in test [4] was -0.567 (inactive); in test [6], 0.00521 (inactive). Also, in test [5], the NADPH fluorescence slope is -1.3e-05 (inactive).

For the molecule `CCOc1nc(-c2ccccc2)ccc1-c1noc(-c2cccnc2)n1`, the cell count in test [1] worked out at 233. The inhibition in test [1] is 8.4% (inactive); in test [3], 29.6% (inactive); in test [7], -14.5% (inactive); in test [8] it was -16% (inactive). In addition, the inhibition of aggregation in test [2] is -0.3% (inactive). Also, the values for the nuclei count in test [2] and in test [3] were 99.4% and 91.1%, respectively. Besides, the values for the fluorescence slope in test [4] and in test [6] were -0.427 (inactive) and 0.00434 (inactive), respectively. The NADPH fluorescence slope in test [5] is -0.000244 (inactive).
